From ChEMBL document CHEMBL3526089, “Selective mechanism-based inactivation of CYP3A4 by CYP3cide (PF-04981517) and its utility as an in vitro tool for delineating the relative roles of CYP3A4 versus CYP3A5 in the metabolism of drugs” (Drug Metab Dispos, 2012)

What was measured:
Type in all cases: ADME
[1] = tested on: CYP3A5*3/*3; assay: Inhibition of CYP3A5*3/*3 in human liver microsomes assessed as midazolam 1'-hydroxylase activity at 0.56 uM after 10 mins; conditions: liver microsomes (CYP3A5*3/*3 genotype), probe midazolam (1'-hydroxylation)
Outline: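 Genotyped individual HLMs (0.1 mg/ml) preincubated at 37°C with CYP3cide (0–1.3 μM; 10 min in the two-donor study, 5 min in the 30-donor study), with or without 1.3 mM NADPH (N=3). Mixture diluted 20-fold into 23 μM midazolam for 6 min. 1'-OH-midazolam measured. Readout: % of vehicle/no-NADPH control activity.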

[2] = molecular target: CYP1A2 (Homo sapiens, UniProt P05177); assay: Time dependent inhibition of human CYP1A2 phenacetin O-deethylase activity assessed as decrease in enzyme activity at 100 uM preincubated for 30 mins by IC25-shift assay; conditions: probe phenacetin (O-deethylation)
CYP1A2, sequence (P05177 whole entry): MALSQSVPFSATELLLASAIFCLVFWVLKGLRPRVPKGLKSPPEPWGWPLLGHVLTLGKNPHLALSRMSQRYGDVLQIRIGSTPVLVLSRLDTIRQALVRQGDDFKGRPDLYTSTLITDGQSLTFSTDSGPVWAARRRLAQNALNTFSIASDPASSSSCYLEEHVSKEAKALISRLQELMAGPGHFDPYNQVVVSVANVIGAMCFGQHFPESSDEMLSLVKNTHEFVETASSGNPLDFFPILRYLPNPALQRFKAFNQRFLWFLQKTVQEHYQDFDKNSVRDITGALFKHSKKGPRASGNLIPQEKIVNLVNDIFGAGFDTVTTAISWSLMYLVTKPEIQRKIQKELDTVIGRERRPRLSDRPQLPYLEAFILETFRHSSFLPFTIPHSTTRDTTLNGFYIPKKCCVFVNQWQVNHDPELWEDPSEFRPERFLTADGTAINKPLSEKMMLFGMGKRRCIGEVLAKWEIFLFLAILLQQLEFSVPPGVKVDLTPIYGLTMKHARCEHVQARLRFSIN
Outline: (§1)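 IC25-shift assay. Pooled HLMs or recombinant CYP3A4/3A5/3A7 were preincubated 30 min at 37°C with CYP3cide, with or without NADPH (1.3 mM) (N=2). Mixture diluted 10-fold into probe substrate (~KM) at 37°C. Metabolites analysed by LC/MS/MS. Readout: % decrease in activity vs control.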

[3] = molecular target: CYP2B6 (Homo sapiens, UniProt P20813); assay: Time dependent inhibition of human CYP2B6 bupropion hydroxylase activity assessed as decrease in enzyme activity at 100 uM preincubated for 30 mins by IC25-shift assay; conditions: probe bupropion (hydroxylation); outline: as §1
CYP2B6, sequence (P20813 whole entry): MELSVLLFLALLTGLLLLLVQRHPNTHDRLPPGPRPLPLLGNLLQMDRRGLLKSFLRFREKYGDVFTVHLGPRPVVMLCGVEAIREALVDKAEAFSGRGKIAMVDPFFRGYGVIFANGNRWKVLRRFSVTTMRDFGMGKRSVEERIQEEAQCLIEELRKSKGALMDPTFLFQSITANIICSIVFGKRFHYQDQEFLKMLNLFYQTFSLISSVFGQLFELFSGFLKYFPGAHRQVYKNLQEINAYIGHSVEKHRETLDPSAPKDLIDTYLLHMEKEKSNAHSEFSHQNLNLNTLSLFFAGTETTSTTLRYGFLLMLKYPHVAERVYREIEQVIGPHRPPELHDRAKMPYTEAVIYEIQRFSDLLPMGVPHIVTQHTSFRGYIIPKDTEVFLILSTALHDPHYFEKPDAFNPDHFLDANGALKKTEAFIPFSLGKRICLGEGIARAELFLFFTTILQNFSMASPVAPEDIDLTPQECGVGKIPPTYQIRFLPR

[4] = molecular target: Cytochrome P450 3A4 (Homo sapiens, UniProt P08684); assay: Reversible inhibition of testosterone 6beta-hydroxylase activity of human recombinant CYP3A4 in presence of human P450 oxidoreductase and b5
Cytochrome P450 3A4, sequence (P08684 whole entry): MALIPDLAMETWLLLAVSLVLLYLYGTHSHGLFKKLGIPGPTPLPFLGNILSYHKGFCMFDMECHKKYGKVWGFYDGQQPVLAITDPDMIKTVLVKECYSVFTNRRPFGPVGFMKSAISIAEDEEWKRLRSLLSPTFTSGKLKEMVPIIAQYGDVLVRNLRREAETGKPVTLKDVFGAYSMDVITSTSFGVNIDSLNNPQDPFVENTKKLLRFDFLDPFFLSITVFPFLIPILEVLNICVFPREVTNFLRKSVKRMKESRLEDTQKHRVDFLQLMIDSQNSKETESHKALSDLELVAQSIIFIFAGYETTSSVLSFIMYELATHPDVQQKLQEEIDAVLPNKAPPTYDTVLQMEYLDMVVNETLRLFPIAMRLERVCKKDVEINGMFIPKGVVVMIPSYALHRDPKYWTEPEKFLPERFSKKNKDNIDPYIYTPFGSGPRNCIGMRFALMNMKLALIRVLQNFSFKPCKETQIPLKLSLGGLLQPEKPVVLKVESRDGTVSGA
Outline: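 IC50 was measured with baculovirus-expressed CYP3A4 plus POR and cytochrome b5 (P450:reductase:b5 1:5:7), with substrate at its experimentally derived KM, in duplicate. Enzyme was 0.010 mg/ml for midazolam 1'-hydroxylation and 0.020 mg/ml for testosterone 6β-hydroxylation.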

[5] = molecular target: CYP3A5 (Homo sapiens, UniProt P20815); assay: Time dependent inhibition of midazolam 1'-hydroxylase activity of human recombinant CYP3A5 harboring human P450 oxidoreductase and b5 assessed as decrease in enzyme activity at 2 uM preincubated for 30 mins by IC25-shift assay; conditions: recombinant CYP3A5 with human P450 oxidoreductase and b5, probe midazolam (1'-hydroxylation); outline: as §1
CYP3A5, sequence (P20815 whole entry): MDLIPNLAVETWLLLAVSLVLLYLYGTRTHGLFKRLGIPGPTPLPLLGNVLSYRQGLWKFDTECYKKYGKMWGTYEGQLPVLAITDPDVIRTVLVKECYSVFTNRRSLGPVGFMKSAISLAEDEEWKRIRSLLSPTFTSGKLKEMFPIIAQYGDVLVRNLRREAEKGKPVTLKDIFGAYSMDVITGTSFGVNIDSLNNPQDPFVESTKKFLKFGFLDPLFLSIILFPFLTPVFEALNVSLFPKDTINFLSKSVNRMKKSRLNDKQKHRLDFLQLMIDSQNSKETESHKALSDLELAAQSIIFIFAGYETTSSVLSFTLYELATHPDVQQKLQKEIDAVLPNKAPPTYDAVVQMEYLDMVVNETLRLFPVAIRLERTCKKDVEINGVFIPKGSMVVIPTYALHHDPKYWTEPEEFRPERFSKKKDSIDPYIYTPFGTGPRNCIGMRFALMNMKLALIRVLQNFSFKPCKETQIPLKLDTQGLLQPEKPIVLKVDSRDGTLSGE

[6] = Inhibition of CYP3A5*3/*3 in 5 mg/ml of human liver microsomes assessed as midazolam 1'-hydroxylase activity at 13 uM after 10 mins

inhibition at 10 min, 0.56 µM [1]: > 85%
inhibition at 30 min, 100 µM [2]: 17%
inhibition at 30 min, 100 µM [3]: 2.4%
IC50 [4]: 690 nM
inhibition at 30 min, 2 µM [5]: 61%
inhibition (INH) [6]: Active
Structure (SMILES): Cc1ccc(-c2c(-c3nn(C)c4ncnc(N5CC[C@H](N6CCCCC6)C5)c34)cnn2C)cc1
